{
  "source": "ChEMBL document CHEMBL1147748",
  "about": "“Overlapping, nonidentical binding sites of different classes of nonpeptide antagonists for the human gonadotropin-releasing hormone receptor” (J Med Chem, 2006)",
  "key": {"[1]": {"target": "Gonadotropin-releasing hormone receptor (Homo sapiens, UniProt P30968, L112K)", "sequence (P30968 whole entry L112K)": "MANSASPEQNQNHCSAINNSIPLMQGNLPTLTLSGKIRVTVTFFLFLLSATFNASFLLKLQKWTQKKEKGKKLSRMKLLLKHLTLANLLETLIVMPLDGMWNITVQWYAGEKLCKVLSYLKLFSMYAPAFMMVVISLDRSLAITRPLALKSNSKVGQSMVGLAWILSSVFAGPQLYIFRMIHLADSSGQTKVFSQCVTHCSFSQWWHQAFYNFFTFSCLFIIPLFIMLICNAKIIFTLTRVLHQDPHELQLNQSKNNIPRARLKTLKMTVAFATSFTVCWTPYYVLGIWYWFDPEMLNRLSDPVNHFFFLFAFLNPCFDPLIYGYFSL", "experiment": "Displacement of [125I]-His5, D-Tyr6]GnRH from mutant GnRHR, GnRHR L112K", "in_short": "(§1)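 Human GnRH-R (wild type or site-directed point mutant) was transiently expressed in COS-7 cells by electroporation, with cells cultured 36-48 h before membranes were prepared. Membranes (5-20 µg per point) were incubated 2 h at room temperature with 0.3 nM tracer and varying competitor in HEPES pH 7.5, 150 mM NaCl, 0.1% BSA, then filtered and counted.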"}, "[2]": {"target": "Gonadotropin-releasing hormone receptor (Homo sapiens, UniProt P30968, H306K)", "sequence (P30968 whole entry H306K)": "as the sequence (P30968 whole entry L112K) above, with K112L, H306K counted along it", "experiment": "Displacement of [125I]-His5, D-Tyr6]GnRH from mutant GnRHR, GnRHR H306K", "in_short": "as §1"}, "[3]": {"target": "Gonadotropin-releasing hormone receptor (Homo sapiens, UniProt P30968, N27E)", "sequence (P30968 whole entry N27E)": "as the sequence (P30968 whole entry L112K) above, with N27E, K112L counted along it", "experiment": "Displacement of [125I]-His5, D-Tyr6]GnRH from mutant GnRHR, GnRHR N27E", "in_short": "as §1"}, "[4]": {"target": "Gonadotropin-releasing hormone receptor (Homo sapiens, UniProt P30968, S118N)", "sequence (P30968 whole entry S118N)": "as the sequence (P30968 whole entry L112K) above, with K112L, S118N counted along it", "experiment": "Displacement of [125I]-His5, D-Tyr6]GnRH from mutant GnRHR, GnRHR S118N"}, "[5]": {"target": "Gonadotropin-releasing hormone receptor (Homo sapiens, UniProt P30968, T190K)", "sequence (P30968 whole entry T190K)": "as the sequence (P30968 whole entry L112K) above, with K112L, T190K counted along it", "experiment": "Displacement of [125I]-His5, D-Tyr6]GnRH from mutant GnRHR, GnRHR T190K"}, "[6]": {"target": "Gonadotropin-releasing hormone receptor (Homo sapiens, UniProt P30968, K121A)", "sequence (P30968 whole entry K121A)": "as the sequence (P30968 whole entry L112K) above, with K112L, K121A counted along it", "experiment": "Displacement of [125I]-His5, D-Tyr6]GnRH from mutant GnRHR, GnRHR K121A", "in_short": "as §1"}, "[7]": {"target": "Gonadotropin-releasing hormone receptor (Homo sapiens, UniProt P30968, L112A)", "sequence (P30968 whole entry L112A)": "as the sequence (P30968 whole entry L112K) above, with K112A counted along it", "experiment": "Displacement of [125I]-His5, D-Tyr6]GnRH from mutant GnRHR, GnRHR L112A", "in_short": "as §1"}, "[8]": {"target": "Gonadotropin-releasing hormone receptor (Homo sapiens, UniProt P30968, N315D)", "sequence (P30968 whole entry N315D)": "as the sequence (P30968 whole entry L112K) above, with K112L, N315D counted along it", "experiment": "Displacement of [125I]-His5, D-Tyr6]GnRH from mutant GnRHR, GnRHR N315D", "in_short": "as §1"}, "[9]": {"target": "Gonadotropin-releasing hormone receptor (Homo sapiens, UniProt P30968, N305D)", "sequence (P30968 whole entry N305D)": "as the sequence (P30968 whole entry L112K) above, with K112L, N305D counted along it", "experiment": "Displacement of [125I]-His5, D-Tyr6]GnRH from mutant GnRHR, GnRHR N305D", "in_short": "as §1"}, "[10]": {"target": "Gonadotropin-releasing hormone receptor (Homo sapiens, UniProt P30968, K191E)", "sequence (P30968 whole entry K191E)": "as the sequence (P30968 whole entry L112K) above, with K112L, K191E counted along it", "experiment": "Displacement of [125I]-His5, D-Tyr6]GnRH from mutant GnRHR, GnRHR K191E", "in_short": "as §1"}, "[11]": {"target": "Gonadotropin-releasing hormone receptor (Homo sapiens, UniProt P30968, S186K)", "sequence (P30968 whole entry S186K)": "as the sequence (P30968 whole entry L112K) above, with K112L, S186K counted along it", "experiment": "Displacement of [125I]-His5, D-Tyr6]GnRH from mutant GnRHR, GnRHR S186K"}},
  "data": [
    {"smiles": "CC(C)C[C@H](NC(=O)[C@@H](Cc1ccc(O)cc1)NC(=O)[C@H](Cc1c[nH]cn1)NC(=O)[C@H](CO)NC(=O)[C@H](Cc1c[nH]c2ccccc12)NC(=O)[C@H](Cc1c[nH]cn1)NC(=O)[C@@H]1CCC(=O)N1)C(=O)N[C@@H](CCCN=C(N)N)C(=O)N1CCC[C@H]1C(=O)NCC(N)=O", "values": [
      {"measurement": "IC50", "setting": "[1]", "result": 3.5, "unit": "nM"},
      {"measurement": "IC50", "setting": "[2]", "result": 66.2, "unit": "nM"},
      {"measurement": "IC50", "setting": "[3]", "result": 3.8, "unit": "nM"},
      {"measurement": "IC50", "setting": "[4]", "result": 1.1, "unit": "nM"},
      {"measurement": "IC50", "setting": "[5]", "result": 3.7, "unit": "nM"},
      {"measurement": "IC50", "setting": "[6]", "result": 267, "unit": "nM"},
      {"measurement": "IC50", "setting": "[7]", "result": 2.5, "unit": "nM"},
      {"measurement": "IC50", "setting": "[8]", "result": 1.5, "unit": "nM"},
      {"measurement": "IC50", "setting": "[9]", "result": 41.1, "unit": "nM"},
      {"measurement": "IC50", "setting": "[10]", "result": 3.7, "unit": "nM"},
      {"measurement": "IC50", "setting": "[11]", "result": 4.1, "unit": "nM"}
    ]},
    {"smiles": "COc1c(C)cc(-c2[nH]c3ccc(C(C)(C)C(=O)N(CC(C)C)CC(C)C)cc3c2[C@H](C)CNCCc2ccccc2)cc1C", "values": [
      {"measurement": "IC50", "setting": "[1]", "result": 24.2, "unit": "nM"},
      {"measurement": "IC50", "setting": "[2]", "result": 101, "unit": "nM"},
      {"measurement": "IC50", "setting": "[3]", "result": 10.8, "unit": "nM"},
      {"measurement": "IC50", "setting": "[4]", "result": 63.7, "unit": "nM"},
      {"measurement": "IC50", "setting": "[5]", "result": 19.8, "unit": "nM"},
      {"measurement": "IC50", "setting": "[6]", "result": 82.3, "unit": "nM"},
      {"measurement": "IC50", "setting": "[7]", "result": 22.4, "unit": "nM"},
      {"measurement": "IC50", "setting": "[8]", "result": 49.3, "unit": "nM"},
      {"measurement": "IC50", "setting": "[9]", "result": 46.5, "unit": "nM"},
      {"measurement": "IC50", "setting": "[10]", "result": 11, "unit": "nM"},
      {"measurement": "IC50", "setting": "[11]", "result": 13.1, "unit": "nM"}
    ]}
  ]
}
